These results are taken from ChEMBL document CHEMBL3351355, “Structure-affinity/activity relationships of 1,4-dioxa-spiro[4.5]decane based ligands at α1 and 5-HT1A receptors” (Eur J Med Chem, 2014).

The species named for assay [1] is Rattus norvegicus. The assay can be described thus: Selectivity ratio of Kb for alpha1D adrenoceptor in Wistar rat thoracic aorta to Kb for alpha1A adrenoceptor in Wistar rat vas deferans. In kind it is tissue-based.
For assay [2], the species on record is Rattus norvegicus. Put plainly: Selectivity ratio of Kb for alpha1D adrenoceptor in Wistar rat thoracic aorta to Kb for alpha1B adrenoceptor in Wistar rat spleen. Type of assay: tissue-based.
In assay [3] the target is T1, Alpha-1A adrenergic receptor (Homo sapiens, UniProt P35348).
T1 sequence (P35348 whole entry): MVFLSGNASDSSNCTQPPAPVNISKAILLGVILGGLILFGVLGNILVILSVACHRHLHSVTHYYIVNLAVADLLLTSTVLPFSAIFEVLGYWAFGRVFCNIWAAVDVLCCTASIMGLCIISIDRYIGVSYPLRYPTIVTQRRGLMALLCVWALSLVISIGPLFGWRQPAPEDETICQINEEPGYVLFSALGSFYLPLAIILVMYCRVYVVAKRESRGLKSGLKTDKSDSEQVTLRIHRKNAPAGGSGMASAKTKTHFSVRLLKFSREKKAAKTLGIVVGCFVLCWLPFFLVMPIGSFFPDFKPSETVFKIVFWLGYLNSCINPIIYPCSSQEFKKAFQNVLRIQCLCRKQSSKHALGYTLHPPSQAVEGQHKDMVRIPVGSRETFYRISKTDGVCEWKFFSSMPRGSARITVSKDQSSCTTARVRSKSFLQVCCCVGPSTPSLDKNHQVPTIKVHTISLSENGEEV
The assay can be described thus: Displacement of [3H]prazosin from human recombinant alpha1A adrenoceptor expressed in CHO cells after 30 mins by liquid scintillation counting. On the technique in general: Loss of bound radioactivity is the signal in a displacement assay; it reports binding, not function.

Assay [4] concerns the target T2, Alpha-1B adrenergic receptor (Homo sapiens, UniProt P35368).
T2 sequence (P35368 whole entry): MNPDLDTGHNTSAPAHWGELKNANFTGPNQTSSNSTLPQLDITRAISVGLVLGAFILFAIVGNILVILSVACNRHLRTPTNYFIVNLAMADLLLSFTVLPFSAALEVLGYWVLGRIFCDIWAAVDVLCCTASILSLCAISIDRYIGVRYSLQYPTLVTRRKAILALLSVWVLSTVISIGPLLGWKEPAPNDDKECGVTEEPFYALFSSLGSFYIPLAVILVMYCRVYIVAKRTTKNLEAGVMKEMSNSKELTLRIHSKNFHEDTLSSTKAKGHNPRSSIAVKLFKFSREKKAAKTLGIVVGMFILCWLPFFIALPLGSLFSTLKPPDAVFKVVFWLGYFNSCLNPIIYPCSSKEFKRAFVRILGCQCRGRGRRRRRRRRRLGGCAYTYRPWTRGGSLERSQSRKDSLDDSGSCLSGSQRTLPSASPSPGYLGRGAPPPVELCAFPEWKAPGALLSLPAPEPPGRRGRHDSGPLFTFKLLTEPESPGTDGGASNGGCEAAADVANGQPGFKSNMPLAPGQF
The assay can be described thus: Displacement of [3H]prazosin from human recombinant alpha1B adrenoceptor expressed in CHO cells after 30 mins by liquid scintillation counting. Type of assay: cell-based. The essentials: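 CHO cells were stably transfected by electroporation with each human α1 subtype. Membranes (70 µg protein) were incubated in 50 mM Tris pH 7.4 with 0.1–0.4 nM [3H]prazosin and competitor (1 pM–1 µM) for 30 min at 25 °C. Nonspecific binding with 10 µM tamsulosin. Filtration and scintillation counting. pKi from 2–3 experiments in duplicate.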

The species entered for assay [5] is Rattus norvegicus. The assay can be described thus: Selectivity ratio of Kb for alpha1B adrenoceptor in Wistar rat spleen to Kb for alpha1A adrenoceptor in Wistar rat vas deferans. Type of assay: tissue-based.
For assay [6], the target named is T3, Alpha-1A adrenergic receptor (Rattus norvegicus) (UniProt P43140).
T3 sequence (whole entry): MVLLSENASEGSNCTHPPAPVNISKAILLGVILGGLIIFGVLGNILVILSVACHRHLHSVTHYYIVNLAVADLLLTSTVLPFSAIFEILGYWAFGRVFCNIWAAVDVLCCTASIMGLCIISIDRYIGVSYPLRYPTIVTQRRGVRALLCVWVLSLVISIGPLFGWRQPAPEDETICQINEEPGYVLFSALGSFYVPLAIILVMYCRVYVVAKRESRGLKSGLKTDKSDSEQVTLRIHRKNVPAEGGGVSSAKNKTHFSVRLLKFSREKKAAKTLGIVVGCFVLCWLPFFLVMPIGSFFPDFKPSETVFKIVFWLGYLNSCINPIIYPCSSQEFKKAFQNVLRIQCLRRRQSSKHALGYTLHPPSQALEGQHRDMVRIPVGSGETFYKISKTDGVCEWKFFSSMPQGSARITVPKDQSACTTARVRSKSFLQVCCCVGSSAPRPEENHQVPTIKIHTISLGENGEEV
The assay can be described thus: Antagonist activity at alpha1A adrenoceptor in Wistar rat vas deferans assessed as noradrenaline-induced contractions after 30 mins.

The target of assay [7] is T4, Alpha-1B adrenergic receptor (Rattus norvegicus) (UniProt P15823).
T4 sequence (whole entry): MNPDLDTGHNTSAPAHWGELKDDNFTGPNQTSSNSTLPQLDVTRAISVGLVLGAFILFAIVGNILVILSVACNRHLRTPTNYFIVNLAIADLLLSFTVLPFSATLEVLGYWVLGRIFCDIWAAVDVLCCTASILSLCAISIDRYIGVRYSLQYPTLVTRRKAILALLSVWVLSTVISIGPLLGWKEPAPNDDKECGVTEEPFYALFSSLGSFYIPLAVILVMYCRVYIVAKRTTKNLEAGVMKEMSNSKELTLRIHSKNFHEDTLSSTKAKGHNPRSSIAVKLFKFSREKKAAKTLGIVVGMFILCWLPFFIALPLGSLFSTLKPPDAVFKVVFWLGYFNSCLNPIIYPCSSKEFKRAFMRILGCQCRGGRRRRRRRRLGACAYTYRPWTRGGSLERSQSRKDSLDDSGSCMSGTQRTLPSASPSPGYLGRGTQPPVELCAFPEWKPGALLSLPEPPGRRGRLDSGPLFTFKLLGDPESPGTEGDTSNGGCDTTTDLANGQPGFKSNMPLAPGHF
Put plainly: Antagonist activity at alpha1B adrenoceptor in Wistar rat spleen assessed as phenylephrine-induced contractions after 30 mins. In short, it runs like this:
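Spleen strips (bisected longitudinally) in Krebs with 4 µM propranolol, 1 g resting tension, 2 h equilibration. Cumulative phenylephrine curves recorded isometrically at 30 min intervals, the first discarded and the second used as control. Antagonist pre-equilibrated 30 min before a repeat agonist curve.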

For `COc1ccccc1N1CCN(CC2COC3(CCN(S(=O)(=O)c4ccc(OC(F)(F)F)cc4)CC3)O2)CC1` (stereo not given), the figures for the Ratio in assay [1], in assay [2] and in assay [5] were 2.45, 0.42 and 5.75, respectively. The values for the inhibition constant Ki in assay [3] and in assay [4] were 8.91 nM and 148 nM, respectively. In addition, the values for the pKb in assay [6] and in assay [7] were 6.98 and 7.74, respectively.
Consider `COc1ccccc1N1CCN(CC2COC3(CCS(=O)(=O)CC3)O2)CC1` (stereo not given), for which the Ratio in assay [1] was found to be 0.72; in assay [2], 0.34; in assay [5], 2.09. Besides, the inhibition constant Ki in assay [3] is 9.77 nM; in assay [4] it was 288 nM. Further, the results for the pKb in assay [6] and in assay [7] were 7.34 and 7.66, respectively.
For the compound `COc1ccccc1N1CCN(CC2COC3(CCOCC3)O2)CC1` (stereo not given), the values for the Ratio in assay [1], in assay [2] and in assay [5] were 0.6, 1.44 and 0.41, respectively. Moreover, the figures for the inhibition constant (Ki) in assay [3] and in assay [4] were 17 nM and 324 nM, respectively. The pKb in assay [6] was found to be 7.55; in assay [7] it was 7.17.
As for `COc1ccccc1N1CCN(CC2COC3(CCN(C(=O)c4ccc(C(F)(F)F)cc4)CC3)O2)CC1` (stereo not given), the results for the Ratio in assay [1], in assay [2] and in assay [5] were 0.31, 0.09 and 3.47, respectively. For the same compound, the Ki is 10.2 nM in assay [3] and 63.1 nM in assay [4]. Moreover, the pKb was determined as 7.79 in assay [6] and 8.33 in assay [7].
As to `COc1ccccc1N1CCN(CC2COC3(CCN(S(=O)(=O)c4ccc(C)cc4)CC3)O2)CC1` (stereo not given), the figures for the Ratio in assay [1], in assay [2] and in assay [5] were 0.36, 0.11 and 3.23, respectively. Besides, the Ki in assay [3] was 4.57 nM; in assay [4], 8.32 nM. Also, the pKb is 7.4 in assay [6] and 7.91 in assay [7].
Take `COc1ccccc1N1CCN(CC2COC3(CCN(S(=O)(=O)c4ccccc4)CC3)O2)CC1` (stereo not given): the Ratio in assay [1] was 0.37; in assay [2], 0.13; in assay [5] it was 2.88. Also, the figures for the inhibitory constant (Ki) in assay [3] and in assay [4] were 7.94 nM and 85.1 nM, respectively. Moreover, the pKb amounted to 7.48 in assay [6] and 7.94 in assay [7].
Consider `COc1ccccc1N1CCN(CC2COC3(CCN(c4ccccn4)CC3)O2)CC1` (stereo not given), for which the figures for the Ratio in assay [1], in assay [2] and in assay [5] were 0.17, 0.1 and 1.7, respectively. Also, the results for the Ki in assay [3] and in assay [4] were 17.8 nM and 1000 nM, respectively. Also, the pKb in assay [6] came to 7.63; in assay [7], 7.86.
As for `CCCCNC(=O)N1CCC2(CC1)OCC(CN1CCN(c3ccccc3OC)CC1)O2` (stereo not given), the Ratio in assay [1] turned out to be 0.81; in assay [2], 0.77; in assay [5], 1.04. For the same compound, the Ki was 20 nM in assay [3] and 240 nM in assay [4]. Further, the pKb in assay [6] turned out to be 7.38; in assay [7], 7.4.
Take `COc1ccccc1N1CCN(CC2COC3(CCCCC3)O2)CC1` (stereo not given): the values for the Ratio in assay [1], in assay [2] and in assay [5] were 12.6, 14.4 and 0.87, respectively. Besides, the Ki in assay [4] is 126 nM. Also, the pKb in assay [6] was 6.78; in assay [7], 6.72.
As to `COc1ccccc1N1CCN(CC2COC3(CCNCC3)O2)CC1` (stereo not given), the Ratio is 0.14 in assay [1], 0.13 in assay [2] and 1.09 in assay [5]. For the same compound, the Ki in assay [3] is 49 nM; in assay [4], 42.7 nM. Besides, the pKb is 7.74 in assay [6] and 7.78 in assay [7].
Consider `COc1ccccc1N1CCN(CC2COC3(CCN(C(=O)C4CCCCC4)CC3)O2)CC1` (stereo not given), for which the Ratio in assay [1] is 1.17; in assay [2], 0.49; in assay [5] it was 2.4. Further, the Ki in assay [3] is 30.9 nM; in assay [4], 110 nM. Moreover, the figures for the pKb in assay [6] and in assay [7] were 6.95 and 7.33, respectively.
In the case of `COc1ccccc1N1CCN(CC2COC3(CCN(C(C)=O)CC3)O2)CC1` (stereo not given), the Ratio in assay [1] turned out to be 0.2; in assay [2] it was 0.05; in assay [5], 3.55. Besides, the Ki in assay [3] was 60.3 nM; in assay [4], 1000 nM. Besides, the pKb was found to be 7.17 in assay [6] and 7.72 in assay [7].
Regarding `COc1ccccc1N1CCN(CC2COC3(CCN(S(=O)(=O)c4ccc([N+](=O)[O-])cc4)CC3)O2)CC1` (stereo not given), the Ratio in assay [1] is 1.9; in assay [2], 1.86; in assay [5], 1.02. For the same compound, the figures for the Ki in assay [3] and in assay [4] were 5.25 nM and 110 nM, respectively. The figures for the negative logarithm of the Kb (pKb) in assay [6] and in assay [7] were 7.74 and 7.75, respectively.
For the compound `COc1ccccc1N1CCN(CC2COC3(CCN(S(=O)(=O)c4cccs4)CC3)O2)CC1` (stereo not given), the figures for the Ratio in assay [1], in assay [2] and in assay [5] were 0.64, 0.16 and 3.89, respectively. Also, the Ki in assay [3] is 7.94 nM; in assay [4] it was 85.1 nM. The negative-log Kb (pKb) is 7.46 in assay [6] and 8.05 in assay [7].
As for `COc1ccccc1N1CCN(CC2COC3(CCN(c4ccccc4)CC3)O2)CC1` (stereo not given), the figures for the Ratio in assay [1], in assay [2] and in assay [5] were 0.44, 0.74 and 0.6, respectively. Moreover, the results for the Ki in assay [3] and in assay [4] were 6.46 nM and 155 nM, respectively. The pKb in assay [6] was determined as 7.78; in assay [7] it was 7.56.
Take `COc1ccccc1N1CCN(CC2COC3(CCN(Cc4ccccc4)CC3)O2)CC1` (stereo not given): the Ratio in assay [1] stood at 7.58; in assay [2], 26.3; in assay [5], 0.29. Also, the Ki is 6.76 nM in assay [3] and 16.6 nM in assay [4]. In addition, the pKb in assay [6] is 7.72; in assay [7] it was 7.18.
In the case of `COc1ccccc1N1CCN(CC2COC3(CCSCC3)O2)CC1` (stereo not given), the figures for the Ratio in assay [1], in assay [2] and in assay [5] were 0.17, 0.16 and 1.07, respectively. Further, the Ki was 8.51 nM in assay [3] and 141 nM in assay [4]. The figures for the pKb in assay [6] and in assay [7] were 7.6 and 7.63, respectively.
Turning to `COc1ccccc1N1CCN(CC2COC3(CCN(C(=O)Nc4ccccc4)CC3)O2)CC1` (stereo not given), the figures for the Ratio in assay [1], in assay [2] and in assay [5] were 1.09, 0.12 and 9.12, respectively. Moreover, the results for the Ki in assay [3] and in assay [4] were 12 nM and 81.3 nM, respectively. Further, the results for the pKb in assay [6] and in assay [7] were 7.22 and 8.18, respectively.

Usually Ki stands for a measure of affinity in units of concentration, obtained from inhibition or displacement. As a reminder, the pKb is the negative decadic logarithm of the Kb, by convention in mol/L.
